Assay results: ChEMBL document CHEMBL1132232, “7alpha-Iodo and 7alpha-fluoro steroids as androgen receptor-mediated imaging agents” (J Med Chem, 1999)

Experiments:
Rattus norvegicus [1] = assay: Distribution of tissue Radioactivity following Intravenous injection into castrated male rat prostate/blood at 2 hours time; assay type: ADME, organism-based; settings: other tissue
Method in brief: (§1)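 Male Sprague–Dawley rats, about 250 g, were castrated and injected the next day via the tail vein with 5.4 μCi (2.4 pmol) of 125I tracer in ethanol/saline (1:4). There were 5–6 rats per group. At 0.5, 1, 2 or 4 h, rats were ether-anesthetized and killed by exsanguination. Tissues were dissected, weighed and counted, giving % injected dose/g and prostate/blood ratios.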

Rattus norvegicus [2] = assay: Distribution of tissue Radioactivity following subcutaneous injection of […] of 5-alpha-DHT 15 min before the administration of the [125I]- tracer castrated male rat spleen at 1 hour time; assay type: ADME, organism-based; settings: in vivo, sc
Method in brief: (§2)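 Castrated male Sprague–Dawley rats, about 250 g, received 5α-DHT subcutaneously in propylene glycol/saline (3:2) 15 min before a tail-vein 125I tracer (5.4 μCi, 2.4 pmol, in ethanol/saline 1:4). There were 5–6 rats per group. At 1 h, rats were ether-anesthetized and exsanguinated. Tissues were weighed and counted as % injected dose/g, plus the prostate/blood ratio.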

Rattus norvegicus [3] = assay: Distribution of tissue Radioactivity following Intravenous injection into castrated male rat lung at 2 hours time; assay type: ADME, organism-based; settings: in vivo; method in brief: as §1
Rattus norvegicus [4] = assay: Distribution of tissue Radioactivity following Intravenous injection into castrated male rat lung at 0.5 hours time; assay type: ADME, organism-based; settings: in vivo; method in brief: as §1
[5] = target: T1, Androgen receptor (Homo sapiens) (UniProt P10275); settings: CV-1
T1 sequence (whole entry): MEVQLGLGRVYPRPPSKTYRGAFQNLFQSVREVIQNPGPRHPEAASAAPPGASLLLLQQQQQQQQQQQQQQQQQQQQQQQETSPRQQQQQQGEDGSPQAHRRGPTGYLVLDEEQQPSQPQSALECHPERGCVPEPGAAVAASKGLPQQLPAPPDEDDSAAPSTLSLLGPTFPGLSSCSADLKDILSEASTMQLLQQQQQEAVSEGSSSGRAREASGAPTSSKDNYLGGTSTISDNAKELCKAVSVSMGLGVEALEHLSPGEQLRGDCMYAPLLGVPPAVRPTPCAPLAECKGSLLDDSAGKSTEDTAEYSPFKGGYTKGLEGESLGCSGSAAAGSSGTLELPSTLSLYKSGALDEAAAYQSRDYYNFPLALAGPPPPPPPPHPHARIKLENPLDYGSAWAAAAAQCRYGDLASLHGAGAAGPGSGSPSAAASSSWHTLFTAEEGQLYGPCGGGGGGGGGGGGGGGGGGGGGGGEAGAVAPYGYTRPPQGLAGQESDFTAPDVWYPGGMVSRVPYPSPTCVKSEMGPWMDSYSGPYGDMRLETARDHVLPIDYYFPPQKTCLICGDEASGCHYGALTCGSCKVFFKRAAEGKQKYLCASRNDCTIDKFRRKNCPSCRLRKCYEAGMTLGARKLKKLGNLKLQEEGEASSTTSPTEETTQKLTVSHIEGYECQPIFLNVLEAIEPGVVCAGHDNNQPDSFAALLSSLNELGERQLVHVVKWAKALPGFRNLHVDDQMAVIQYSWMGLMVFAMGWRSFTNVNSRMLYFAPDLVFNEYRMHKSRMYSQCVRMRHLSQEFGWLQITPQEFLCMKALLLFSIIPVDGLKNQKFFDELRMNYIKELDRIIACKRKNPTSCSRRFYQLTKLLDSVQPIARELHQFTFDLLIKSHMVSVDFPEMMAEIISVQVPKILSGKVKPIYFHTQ

Rattus norvegicus [6] = assay: Distribution of tissue Radioactivity following Intravenous injection into castrated male rat spleen at 4 hours time; assay type: ADME, organism-based; settings: in vivo; method in brief: as §1
Rattus norvegicus [7] = assay: Distribution of tissue Radioactivity following Intravenous injection into castrated male rat kidney at 0.5 hours time; assay type: ADME, organism-based; settings: in vivo; method in brief: as §1
Rattus norvegicus [8] = assay: Distribution of tissue Radioactivity following Intravenous injection into castrated male rat fat at 1 hour time; assay type: ADME, organism-based, Adipose tissue; settings: in vivo; method in brief: as §1
Rattus norvegicus [9] = assay: Distribution of tissue Radioactivity following subcutaneous injection of […] of 5-alpha-DHT 15 min before the administration of the [125I]- tracer castrated male rat liver at 1 hour time; assay type: ADME, organism-based; settings: in vivo, sc; method in brief: as §2
Rattus norvegicus [10] = assay: Distribution of tissue Radioactivity following subcutaneous injection of […] of 5-alpha-DHT 15 min before the administration of the [125I]- tracer castrated male rat muscle at 1 hour time; assay type: ADME, organism-based; settings: in vivo, sc; method in brief: as §2
Rattus norvegicus [11] = assay: Distribution of tissue Radioactivity following Intravenous injection into castrated male rat kidney at 1 hour time; assay type: ADME, organism-based; settings: in vivo; method in brief: as §1
Rattus norvegicus [12] = assay: Distribution of tissue Radioactivity following Intravenous injection into castrated male rat prostate/blood at 1 hours time; assay type: ADME, organism-based; settings: other tissue; method in brief: as §1
Rattus norvegicus [13] = assay: Distribution of tissue Radioactivity following Intravenous injection into castrated male rat liver at 1 hour time; assay type: ADME, organism-based; settings: in vivo; method in brief: as §1
Rattus norvegicus [14] = assay: Distribution of tissue Radioactivity following Intravenous injection into castrated male rat spleen at 1 hour time; assay type: ADME, organism-based; settings: in vivo; method in brief: as §1
Rattus norvegicus [15] = assay: Distribution of tissue Radioactivity following Intravenous injection into castrated male rat fat at 0.5 hours time; assay type: ADME, organism-based, Adipose tissue; settings: in vivo; method in brief: as §1
Rattus norvegicus [16] = assay: Distribution of tissue Radioactivity following Intravenous injection into castrated male rat liver at 4 hours time; assay type: ADME, organism-based; settings: in vivo; method in brief: as §1
Rattus norvegicus [17] = assay: Distribution of tissue Radioactivity following Intravenous injection into castrated male rat lung at 1 hour time; assay type: ADME, organism-based; settings: in vivo; method in brief: as §1
Rattus norvegicus [18] = assay: Distribution of tissue Radioactivity following Intravenous injection into castrated male rat thyroid at 2 hours time; assay type: ADME, organism-based, Thyroid gland; settings: in vivo; method in brief: as §1
Rattus norvegicus [19] = assay: Distribution of tissue Radioactivity following Intravenous injection into castrated male rat spleen at 2 hours time; assay type: ADME, organism-based; settings: in vivo; method in brief: as §1
Rattus norvegicus [20] = assay: Distribution of tissue Radioactivity following Intravenous injection into castrated male rat kidney at 2 hours time; assay type: ADME, organism-based; settings: in vivo; method in brief: as §1
Rattus norvegicus [21] = assay: Distribution of tissue Radioactivity following Intravenous injection into castrated male rat muscle at 2 hours time; assay type: ADME, organism-based; settings: in vivo; method in brief: as §1
Rattus norvegicus [22] = assay: Distribution of tissue Radioactivity following Intravenous injection into castrated male rat liver at 0.5 hours time; assay type: ADME, organism-based; settings: in vivo; method in brief: as §1
Rattus norvegicus [23] = assay: Distribution of tissue Radioactivity following Intravenous injection into castrated male rat prostate/blood at 4 hours time; assay type: ADME, organism-based; settings: in vivo; method in brief: as §1
Rattus norvegicus [24] = assay: Distribution of tissue Radioactivity following subcutaneous injection of […] of 5-alpha-DHT 15 min before the administration of the [125I]- tracer castrated male rat blood at 1 hour time; assay type: ADME, organism-based; settings: in vivo, sc; method in brief: as §2
Rattus norvegicus [25] = assay: Distribution of tissue Radioactivity following Intravenous injection into castrated male rat blood at 1 hour time; assay type: ADME, organism-based; settings: in vivo; method in brief: as §1

C[C@]12CCC(=O)CC1C[C@@H](I)[C@@H]1[C@@H]2CC[C@@]2(C)[C@H]1CC[C@]2(C)O (stereo not given in full)
Biodistribution (Rattus norvegicus [1]): 1.43% | Dose/g (Rattus norvegicus [2]): 0.18% | Biodistribution (Rattus norvegicus [3]): 0.24% | Dose/g (Rattus norvegicus [4]): 0.22% | RSA [5]: 28 | Dose/g (Rattus norvegicus [6]): 0.17% | Biodistribution (Rattus norvegicus [7]): 0.26% | Dose/g (Rattus norvegicus [8]): 0.25% | Dose/g (Rattus norvegicus [9]): 0.36% | Biodistribution (Rattus norvegicus [10]): 0.08% | Dose/g (Rattus norvegicus [11]): 0.27% | Biodistribution (Rattus norvegicus [12]): 1.17% | Biodistribution (Rattus norvegicus [13]): 0.29% | Biodistribution (Rattus norvegicus [14]): 0.16% | Biodistribution (Rattus norvegicus [15]): 0.2% | Dose/g (Rattus norvegicus [16]): 0.24% | Biodistribution (Rattus norvegicus [17]): 0.24% | Dose/g (Rattus norvegicus [18]): 3.55% | Biodistribution (Rattus norvegicus [19]): 0.15% | Dose/g (Rattus norvegicus [20]): 0.25% | Dose/g (Rattus norvegicus [21]): 0.07% | Dose/g (Rattus norvegicus [22]): 0.31% | Dose/g (Rattus norvegicus [23]): 1.19% | Dose/g (Rattus norvegicus [24]): 0.35% | Biodistribution (Rattus norvegicus [25]): 0.33%
